Assay results published in ChEMBL document CHEMBL4334452, “Monosaccharide Analogues of Anticancer Peptide R-Lycosin-I: Role of Monosaccharide Conjugation in Complexation and the Potential of Lung Cancer Targeting and Therapy” (J Med Chem, 2019).
Activity calls are given as the source filed them. The calls are words filed in the database; no cut-off is given here. *1 amine or outer side, *2 acyl side, *3 side chain or, on linkers, in order; H or OH if unused. Where a SMILES comes first, the peptide text is derived from it. The star is where a group is joined. NH(CH2)3O(βDGlc) = OC[C@H]1O[C@@H](OCCCN*)[C@H](O)[C@@H](O)[C@@H]1O; Glutaryl = O=C(CCCC(=O)[*:2])[*:1]

Tests used:
A549 [1] = assay: Induction of mitochondrial membrane potential loss in human A549 cells at 15 uM measured after 24 hrs by JC1 staining based fluorescence microscopic analysis; format: functional, cell-based
Outline: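 A549 cells exposed to 15 µM peptide for 24 h, then stained with JC-1 kit. Monomer and aggregate emissions viewed by fluorescence microscopy; depolarization read as a rise in the green/red ratio, n=3.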

A549 [2] = assay: Induction of apoptosis in human A549 cells assessed as viable cells at 8 uM measured after 4 hrs by Annexin V-FITC/propidium iodide staining-based flow cytometry (reference value: 95.4%); format: functional; details: A549, 4 h, read-out: Activity
Outline: (§1)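 A549 cells grown 24 h, trypsinized, then resuspended in medium with 8 µM peptide for 4 h at 37 °C. Cells washed with cold PBS, stained with Annexin V-FITC/PI, and analysed by flow cytometry.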

A549 [3] = assay: Induction of apoptosis in human A549 cells assessed as early apoptotic cells at 8 uM measured after 4 hrs by Annexin V-FITC/propidium iodide staining-based flow cytometry (reference value: 0.39%); format: functional; outline: as §1
A549 [4] = assay: Induction of apoptosis in human A549 cells assessed as late apoptotic cells at 8 uM measured after 4 hrs by Annexin V-FITC/propidium iodide staining-based flow cytometry (reference value: 3.61%); format: functional; outline: as §1
A549 [5] = assay: Induction of morphological changes in human A549 cells assessed as cell shrinkage at 15 uM measured after 24 hrs by scanning electron microscopic analysis; format: functional, cell-based
A549 [6] = assay: Induction of morphological changes in human A549 cells assessed as disruption of cell membrane at 15 uM measured after 24 hrs by scanning electron microscopic analysis; format: functional, cell-based
Outline: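 A549 cells pre-seeded on mica sheets for 24 h at 37°C, then exposed to 15 μM peptide for 24 h at 37°C. Cells were PBS-washed twice, fixed in 4% paraformaldehyde for 15 min, dehydrated through graded ethanol and imaged by SEM at 15 kV. Untreated cells served as control.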

[7] = molecular target: T1, Solute carrier family 2, facilitated glucose transporter member 1 (Homo sapiens) (UniProt P11166); assay: Binding affinity to GLUT1 in human A549 cells assessed as cytotoxicity by measuring LDH release at 12.5 uM measured after 2 hrs relative to control; format: cell-based
T1 sequence (whole entry): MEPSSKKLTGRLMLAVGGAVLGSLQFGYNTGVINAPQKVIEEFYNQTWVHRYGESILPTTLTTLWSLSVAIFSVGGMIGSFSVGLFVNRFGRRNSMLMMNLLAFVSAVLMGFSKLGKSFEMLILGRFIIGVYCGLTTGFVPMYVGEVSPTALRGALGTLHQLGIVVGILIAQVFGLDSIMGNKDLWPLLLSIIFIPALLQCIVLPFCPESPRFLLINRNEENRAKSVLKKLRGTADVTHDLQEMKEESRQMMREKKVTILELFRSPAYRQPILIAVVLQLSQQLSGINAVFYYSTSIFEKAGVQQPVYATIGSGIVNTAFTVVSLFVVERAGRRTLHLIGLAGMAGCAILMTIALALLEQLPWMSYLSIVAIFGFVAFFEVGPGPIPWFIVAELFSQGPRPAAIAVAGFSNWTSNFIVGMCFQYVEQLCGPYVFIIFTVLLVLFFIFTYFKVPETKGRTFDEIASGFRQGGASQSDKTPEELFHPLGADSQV
Outline: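 A549 cells at 2×10^3/well, allowed to adhere overnight, then exposed to peptide over a concentration series for 2 h. LDH release measured with a kit, absorbance at 490 nm. 1% Triton X-100 taken as 100% release; n=3.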

A549 [8] = assay: Induction of morphological changes in 3D spheroids of human A549 cells assessed as disruption of cell morphology at 30 uM treated every 2 days for 6 days measured every 3 days during compound dosing by microscopic analysis; format: functional, cell-based
Outline: (§2)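 A549 3D spheroids, one per well, in 10% medium with peptide at 30 µM final. Dosed at day 0, then re-added at days 2 and 4, for 6 days total. Spheroids washed thrice, then imaged and sized at days 0, 3 and 6. Viability read by CCK-8.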

[9] = molecular target: T1, Solute carrier family 2, facilitated glucose transporter member 1 (Homo sapiens); assay: Binding affinity to GLUT1 in 3D spheroids of human A549 cells assessed as cytotoxicity by measuring reduction in cell viability at 30 uM treated every 2 days for 6 days by CCK8 assay; format: cell-based; outline: as §2
[10] = molecular target: T1, Solute carrier family 2, facilitated glucose transporter member 1 (Homo sapiens); assay: Binding affinity to GLUT1 in human A549 cells harboring luciferase gene assessed as cytotoxicity by measuring reduction in cell viability after 24 hrs by CCK8 assay; format: cell-based
[11] = Drug uptake in liver of Balb/c nu/nu mouse xenografted with human A549 cells expressing luciferase gene at 3 mg/kg administered intratumorally measured after 6 hrs by fluorescence assay; format: ADME, organism-based; details: in vivo, other
[12] = Drug uptake in heart of Balb/c nu/nu mouse xenografted with human A549 cells expressing luciferase gene at 9 mg/kg, ip measured after 6 hrs by fluorescence assay; format: ADME, organism-based; details: in vivo
A549 [13] = assay: Antitumor activity against human A549 cells expressing luciferase gene xenografted in Balb/c nu/nu mouse assessed as tumor growth inhibition at 9 mg/kg, ip administered every 2 days for seven times measured on day 14 by bioluminescent imaging analysis; format: functional, organism-based
Outline: (§3)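 Male BALB/c nu/nu mice, 4-6 weeks old, carrying subcutaneous A549-luciferase xenografts in the right back. Dosing started when tumors reached 100-200 mm³ (day 0), five per group. Peptide was given at 9 mg/kg i.p. in 200 µL every other day for 7 doses; PBS served as control. Bioluminescent imaging on day 14; tumor size and body weight tracked. Tumors fixed in paraformaldehyde, paraffin-sectioned, TUNEL-stained.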

[14] = Toxicity in Balb/c nu/nu mouse xenografted with human A549 cells expressing luciferase gene assessed as change in body weight at 3 mg/kg administered intratumorally every 3 days for four times measured on day 12; format: organism-based; details: in vivo, other, 72 h
Outline: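 Male BALB/c nu/nu mice, 4–6 weeks old, carrying subcutaneous A549-luciferase tumours (right back, cells in sterile PBS), dosed at a tumour size of 100–200 mm³; five per group, PBS controls. Two regimens: 9 mg/kg i.p. (200 µL) every other day ×7, ended day 14; or 3 mg/kg intratumoral (100 µL) every 3 days ×4, ended day 12. Body weight was monitored throughout.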

A549 [15] = assay: Potency index, ratio of compound effect to R-lycosin-I effect for antitumor activity against human A549 cells expressing luciferase gene xenografted in Balb/c nu/nu mouse at 3 mg/kg administered intratumorally; format: functional
[16] = Toxicity in Balb/c nu/nu mouse xenografted with human A549 cells expressing luciferase gene assessed as effect on liver at 9 mg/kg, ip administered every 2 days for seven times measured on day 14 by H and E staining based assay; format: organism-based; details: in vivo, 48 h
Outline: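 Male BALB/c nu/nu mice bearing subcutaneous A549-luciferase xenografts received 9 mg/kg peptide i.p. (200 µL) every other day for seven doses, with a PBS control group of five. Heart, liver and kidney were fixed in 10% paraformaldehyde, sectioned and stained with H&E for histology.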

[17] = Stability of the compound in serum (unknown origin) measured up to 48 hrs; format: ADME, cell-free
A549 [18] = assay: Antitumor activity against human A549 cells expressing luciferase gene xenografted in Balb/c nu/nu mouse assessed as increase in apoptotic cells at 9 mg/kg, ip administered every 2 days for seven times measured on day 14 by TUNEL assay; format: functional, organism-based; outline: as §3

| Compound | Activity (A549 [1]) | viability at 8 µM (A549 [2]) [%] | Activity (A549 [3]) [%] | Activity (A549 [4]) [%] | Activity (A549 [5]) | Activity (A549 [6]) | Activity [7] [%] | Activity (A549 [8]) | Activity [9] | Activity [10] | Drug uptake [11] | Drug uptake [12] | TGI (A549 [13]) | Activity [14] | Ratio (A549 [15]) | Activity [16] | Stability [17] | Activity (A549 [18]) |
| --- | --- | --- | --- | --- | --- | --- | --- | --- | --- | --- | --- | --- | --- | --- | --- | --- | --- | --- |
| CC[C@H](C)[C@H](NC(=O)[C@H](Cc1ccccc1)NC(=O)[C@H](CCCNC(=N)N)NC(=O)[C@H](C)NC(=O)[C@@H](NC(=O)[C@H](CO)NC(=O)[C@H](CCCNC(=N)N)NC(=O)[C@H](CCSC)NC(=O)[C@H](C)NC(=O)[C@H](CCCNC(=N)N)NC(=O)[C@H](Cc1ccccc1)NC(=O)[C@H](Cc1c[nH]c2ccccc12)NC(=O)CNC(=O)[C@@H](N)CCCNC(=N)N)[C@@H](C)CC)C(=O)N[C@@H](C)C(=O)N[C@@H](CCCNC(=N)N)C(=O)N[C@@H](CCC(=O)O)C(=O)N[C@@H](CCCNC(=N)N)C(=O)N[C@@H](CC(C)C)C(=O)N[C@@H](CCCNC(=N)N)C(=O)N[C@@H](CCC(=O)O)C(=O)N[C@@H](Cc1cnc[nH]1)C(=O)N[C@@H](CC(C)C)C(=O)O (H-RGWFRAMRSIARFIARERLREHL-OH) | Active | 88.8 | 0.63 | 9.87 | Active | Active | > 30 | Active | Active | Active | Active | Active | Active | Non-Toxic |  |  |  |  |
| CC[C@H](C)[C@H](NC(=O)[C@H](Cc1ccccc1)NC(=O)[C@H](CCCNC(=N)N)NC(=O)[C@H](C)NC(=O)[C@@H](NC(=O)[C@H](CO)NC(=O)[C@H](CCCNC(=N)N)NC(=O)[C@H](CCSC)NC(=O)[C@H](C)NC(=O)[C@H](CCCNC(=N)N)NC(=O)[C@H](Cc1ccccc1)NC(=O)[C@H](Cc1c[nH]c2ccccc12)NC(=O)CNC(=O)[C@H](CCCNC(=N)N)NC(=O)CCCC(=O)NCCCO[C@@H]1O[C@H](CO)[C@@H](O)[C@H](O)[C@H]1O)[C@@H](C)CC)C(=O)N[C@@H](C)C(=O)N[C@@H](CCCNC(=N)N)C(=O)N[C@@H](CCC(=O)O)C(=O)N[C@@H](CCCNC(=N)N)C(=O)N[C@@H](CC(C)C)C(=O)N[C@@H](CCCNC(=N)N)C(=O)N[C@@H](CCC(=O)O)C(=O)N[C@@H](Cc1cnc[nH]1)C(=O)N[C@@H](CC(C)C)C(=O)O ({NH(CH2)3O(βDGlc)-Glutaryl}-RGWFRAMRSIARFIARERLREHL-OH) | Active | 59.8 | 1.1 | 38.49 | Active | Active | > 30 | Active | Active | Active | Active | Active | Active | Non-Toxic | 1.6 | Non-Toxic | Stable | Active |
